Screens from PubChem BioAssay.
In the library only some 3.5% were active in any assay of this set; here they are far more common.
MrgX1 agonist = human MrgX1 receptor agonism, primary screen; Q96LB2; MrgX1-HEK293 cells, Fluo-4 calcium fluorescence, agonist mode; active compounds read high; B-score at 10 µM; 310,000 compounds, 0.44% hits;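 active = calcium response B-score plate-corrected fluorescence ratio at least 3 library SD, with starting fluorescence B-score inside 5 SD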
Target sequence (Q96LB2 whole entry, looked up): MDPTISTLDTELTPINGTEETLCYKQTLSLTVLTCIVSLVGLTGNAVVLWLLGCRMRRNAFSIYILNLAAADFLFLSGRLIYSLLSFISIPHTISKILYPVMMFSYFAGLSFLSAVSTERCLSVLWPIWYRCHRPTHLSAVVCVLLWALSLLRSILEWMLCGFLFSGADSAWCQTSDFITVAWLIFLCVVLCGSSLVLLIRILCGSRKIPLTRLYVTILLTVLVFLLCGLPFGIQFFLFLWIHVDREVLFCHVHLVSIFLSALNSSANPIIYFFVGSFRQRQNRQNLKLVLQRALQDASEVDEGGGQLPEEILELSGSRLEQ
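Test system: Stable human MrgX1 HEK293 cell line | Schedule: Overnight plating before 1 h dye loading | Read-out basis: Baseline-normalised fluorescence change ratio, B-scored | Detection: Kinetic calcium dye fluorescence, Fluo-4 NW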
RGS4 inh = human RGS4 inhibition; AID 463165; B-score at 10 µM; HEK293 M3R/RGS4 inducible, Fluo-4 calcium flux; active compounds read high; triggered by carbachol at its EC20; 310,000 compounds, 0.45% hits;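 active = B-score, a plate-corrected calcium signal, over three deviations above library mean, with baseline fluorescence within five deviations of library mean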;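 also: RGS4 expression induced by doxycycline in cells with stable M3 receptor; B-score is computed from the integrated fluorescence ratio over baseline after carbachol; higher B-score means a larger calcium signal and so more RGS4 inhibition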
Target sequence (P49798 whole entry, looked up): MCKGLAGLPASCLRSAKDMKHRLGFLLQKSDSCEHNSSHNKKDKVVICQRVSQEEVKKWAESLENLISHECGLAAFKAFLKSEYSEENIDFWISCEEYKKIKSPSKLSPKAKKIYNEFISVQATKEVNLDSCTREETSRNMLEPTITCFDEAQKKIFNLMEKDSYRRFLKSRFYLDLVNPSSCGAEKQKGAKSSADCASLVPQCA
MrgX1 allo act = human MrgX1 positive allosteric modulation, primary screen; 310,000 compounds, 0.63% hits; Q96LB2; MrgX1-HEK293, Fluo-4 calcium flux, FDSS; active compounds read high; AID 588675; B-score at 10 µM;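 active = plate-corrected calcium response at least 3 library SD above typical, normal starting fluorescence, not activating the receptor alone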;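 also: compound read alongside a low EC10 to EC30 dose of BAM8-22 agonist; peak minus trough fluorescence over baseline measured at the second addition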
RGS4 act = RGS4 potentiation or activation; HEK293 M3R/inducible RGS4, carbachol calcium flux Fluo4; active compounds read low; B-score at 10 µM; 310,000 compounds, 0.92% hits;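 active = B-score of the integrated calcium signal more than 4 SD below the library mean, with starting fluorescence not abnormally high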;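 also: negative B-score means reduced calcium response which marks RGS4 activation or potentiation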
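Assay system: Inducible-RGS4 HEK293 cells carrying M3 receptor | Schedule: Compound preincubation 20 min at room temperature before agonist | Signal: Kinetic calcium fluorescence imaging with Fluo4-AM dye, 2 µM | Read-out basis: B score from integrated fluorescence ratio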
MrgX1 antag = blocks BAM8-22 activation of human MrgX1 receptor; Q96LB2; MRGX1-HEK293 calcium flux, Fluo-4, BAM8-22 antagonism; active compounds read low; B-score at 10 µM; 310,000 compounds, 1.3% hits;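 active = calcium-response B-score plate-corrected more than 3 library SD below zero, starting fluorescence within 5 deviations, no agonist response on first addition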;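 also: peak minus trough fluorescence over baseline after final BAM8-22 challenge near maximal dose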
Hits are given with their value.

Screening CN(CCc1ccccn1)C(=O)CCC1CCCN(C(=O)c2n[nH]c3c2CCCC3)C1 (centres undefined) returned MrgX1 agonist inactive, RGS4 inh inactive, MrgX1 allo act inactive, RGS4 act inactive and MrgX1 antag inactive.
`Cc1ccc(/C=N/NC(=O)Cc2cccn2C)cc1` gave MrgX1 agonist inactive, RGS4 inh inactive, MrgX1 allo act 6.7, RGS4 act inactive and MrgX1 antag inactive.
Screening CCOc1cc(/C=C2/C(=N)N3C(=NC2=O)SN=C3S(C)(=O)=O)ccc1OS(=O)(=O)c1ccccc1 returned MrgX1 agonist inactive, RGS4 inh inactive, MrgX1 allo act 26.7, RGS4 act inactive and MrgX1 antag inactive.
Screening O=C(NN1CCOCC1)c1cnn2c(C(F)F)cc(-c3ccccc3)nc12 returned MrgX1 agonist inactive, RGS4 inh inactive, MrgX1 allo act inactive, RGS4 act inactive and MrgX1 antag inactive.
O=C(Nc1ccc(Cl)cn1)Nc1ccccc1F was read as MrgX1 agonist inactive, RGS4 inh inactive, MrgX1 allo act inactive, RGS4 act inactive and MrgX1 antag inactive.
CCCCNC(=O)Cn1nc([N+](=O)[O-])c([N+](=O)[O-])c1C was read as MrgX1 agonist inactive, RGS4 inh inactive, MrgX1 allo act inactive, RGS4 act inactive and MrgX1 antag -5.4.
O=C(CCN1CCN(C/C=C/c2ccccc2)CC1)Nc1ccccc1 was read as MrgX1 agonist inactive, RGS4 inh inactive, MrgX1 allo act inactive, RGS4 act inactive and MrgX1 antag inactive.
`COc1ccc(/C=C/C(=O)NCC2COc3ccccc3O2)cc1OC` (centres undefined) gave MrgX1 agonist inactive, RGS4 inh inactive, MrgX1 allo act inactive, RGS4 act inactive and MrgX1 antag -7.1.
For CC(=O)OCCCCCCCCCCC[N+]1(C)CCCCC1 the results were MrgX1 agonist inactive, RGS4 inh inactive, MrgX1 allo act inactive, RGS4 act -8.91 and MrgX1 antag inactive.
`COc1ccc(C(=O)Nc2cc(C(C)=O)c(/C=C/N(C)C)oc2=O)cc1` gave MrgX1 agonist inactive, RGS4 inh inactive, MrgX1 allo act inactive, RGS4 act inactive and MrgX1 antag -5.3.
Screening Cc1ccc(SCCNC(=O)/C=C/c2cccc([N+](=O)[O-])c2)cc1 returned MrgX1 agonist inactive, RGS4 inh inactive, MrgX1 allo act inactive, RGS4 act inactive and MrgX1 antag inactive.
Cc1ccc(C2C(C#N)=C(N)SC(N)=C2C#N)o1 was read as MrgX1 agonist inactive, RGS4 inh inactive, MrgX1 allo act inactive, RGS4 act inactive and MrgX1 antag -7.25.
`C=CCN(CC(O)c1cccc([N+](=O)[O-])c1)C(C)CCc1ccccc1` (centres undefined) gave MrgX1 agonist inactive, RGS4 inh inactive, MrgX1 allo act 16, RGS4 act inactive and MrgX1 antag inactive.
CCNC(=O)CP(=O)(c1ccccc1)c1ccccc1 was read as MrgX1 agonist inactive, RGS4 inh inactive, MrgX1 allo act inactive, RGS4 act inactive and MrgX1 antag inactive.
COc1ccc(N2CCN(C(=O)c3ccccc3NS(=O)(=O)c3ccccc3)CC2)cc1 was read as MrgX1 agonist inactive, RGS4 inh inactive, MrgX1 allo act inactive, RGS4 act inactive and MrgX1 antag inactive.
`CNC(=O)/C(C#N)=C/c1c(N2CCCCCC2)nc2c(C)cccn2c1=O` gave MrgX1 agonist inactive, RGS4 inh inactive, MrgX1 allo act inactive, RGS4 act inactive and MrgX1 antag inactive.
`Oc1ccccc1-c1cc(C(F)(F)C(F)F)[nH]n1` gave MrgX1 agonist inactive, RGS4 inh inactive, MrgX1 allo act inactive, RGS4 act inactive and MrgX1 antag inactive.
Screening CCN1CCN(C/C(C)=C/c2ccccc2)CC1 returned MrgX1 agonist inactive, RGS4 inh inactive, MrgX1 allo act inactive, RGS4 act inactive and MrgX1 antag inactive.
For CN1CCN(C(=O)c2ccccc2N(Cc2ccccc2)S(=O)(=O)c2ccccc2)CC1 the results were MrgX1 agonist inactive, RGS4 inh inactive, MrgX1 allo act inactive, RGS4 act inactive and MrgX1 antag inactive.
Screening Cc1c(Cl)cccc1NC(=O)COC(=O)c1c2c(nc3ccccc13)CCN(Cc1ccccc1)C2 returned MrgX1 agonist inactive, RGS4 inh inactive, MrgX1 allo act inactive, RGS4 act inactive and MrgX1 antag inactive.
For COc1ccc(/C=C(\NC(=O)c2cccs2)C(=O)Nc2cccc3ccccc23)cc1OC the results were MrgX1 agonist 28, RGS4 inh inactive, MrgX1 allo act inactive, RGS4 act inactive and MrgX1 antag inactive.
`CCN(CC)c1ccc(-c2sc(Nc3ccccc3)n[n+]2-c2ccc(F)cc2)cc1` gave MrgX1 agonist inactive, RGS4 inh inactive, MrgX1 allo act inactive, RGS4 act inactive and MrgX1 antag inactive.
For COc1ccc(-c2nnc(SCc3nnc(-c4ccc(Cl)cc4)o3)n2-c2ccccc2)cc1 the results were MrgX1 agonist inactive, RGS4 inh inactive, MrgX1 allo act inactive, RGS4 act inactive and MrgX1 antag inactive.
`CN1CCN(C(c2cccc(Cl)c2)c2ccccc2Cl)CC1` (centres undefined) gave MrgX1 agonist inactive, RGS4 inh inactive, MrgX1 allo act inactive, RGS4 act -8 and MrgX1 antag inactive.
CC(C)Oc1ccc(-c2nn(-c3ccccc3)cc2/C=c2\sc3ncnn3c2=O)cc1 was read as MrgX1 agonist 47, MrgX1 allo act inactive and MrgX1 antag inactive.
For CCOc1ccc(N)c(SSc2cc(OCC)ccc2N)c1 the results were MrgX1 agonist 29, RGS4 inh inactive, MrgX1 allo act inactive, RGS4 act inactive and MrgX1 antag inactive.
`C=CCc1cccc2cc(C(=O)Nc3cccc(C(=O)O)c3)c(=O)oc12` gave MrgX1 agonist inactive, RGS4 inh inactive, MrgX1 allo act 7.6, RGS4 act inactive and MrgX1 antag inactive.
Screening COC(=O)Cn1c(=NC(=O)c2nc3ccccc3s2)sc2cc(S(C)(=O)=O)ccc21 returned MrgX1 agonist inactive, RGS4 inh inactive, MrgX1 allo act inactive, RGS4 act inactive and MrgX1 antag -5.2.
For Cc1ccc(/C=C2\Oc3c(ccc(O)c3CN3CCN(C)CC3)C2=O)cc1 the results were MrgX1 agonist inactive, RGS4 inh inactive, MrgX1 allo act inactive, RGS4 act -9.6 and MrgX1 antag inactive.
Cc1ccc(-c2nc3ncccn3c2Nc2ccccc2C)o1 was read as MrgX1 agonist inactive, RGS4 inh inactive, MrgX1 allo act inactive, RGS4 act inactive and MrgX1 antag inactive.
`c1coc(-c2nc(-c3ccco3)c(-c3ccco3)nc2-c2ccco2)c1` gave MrgX1 agonist inactive, RGS4 inh inactive, MrgX1 allo act inactive, RGS4 act inactive and MrgX1 antag inactive.
